We go through 48 sequences from the EternaBench riboswitch data.

For orientation: apparent Kd means a dissociation constant that holds for the conditions of the assay.

The data set concerns MS2 coat protein. The experiment in a line: apparent Kd, MS2 coat protein; higher = weaker binding; RNA-MaP array; FMN 200 µM where present. Put shortly:
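Each design was made on Illumina sequencing-chip clusters by stalled E. coli RNA polymerase and titrated with SNAP-549-labelled MS2 coat protein from 0.7 or 1.5 nM, doubling to 3 µM, in the absence and then the presence of constant ligand. The buffer was 100 mM Tris-HCl pH 7.5, 80 mM KCl, 4 mM MgCl2, BSA, DTT, yeast tRNA and Tween-20. The apparent Kd is the median of filtered per-cluster fits of binding curves, with green signal normalised to red-channel RNA signal and control-cluster median Fmax.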

Where [1] appears, read: designed as: OFF switch for flavin mononucleotide, no ligand.
Where [2] appears, read: ligand present: flavin mononucleotide, designed as: OFF switch for flavin mononucleotide.
The mark [3] stands for this setting: designed as: ON switch for flavin mononucleotide, no ligand.
The mark [4] stands for this setting: ligand present: flavin mononucleotide, designed as: ON switch for flavin mononucleotide.

Turning to “UGUAUAUAGGCAGGAUAUACAUGAAUAUAUAUGAUGUAGUAUGAUGUAACAUGAGGAUCACCCAUGUAGAAGGGCCAGUAUAUA”, the “apparent Kd” value under setting [1] worked out at 45.3 nM and the “apparent Kd” value under setting [2] was determined as 129 nM.

With “UUAAUUCAUGUAGGAUAUCCGAUGCGAAGCGUUGGAGAAGGACAUGAGGAUCACCCAUGUUCUAGCGUCUGAGUACAGAUGCAA”, the “apparent Kd” value was 26.9 nM under setting [1] and 88.5 nM under setting [2].

Regarding “AGGUGUCCUGAGAAAUUUCUCGACAUGAGGAUCACCCAUGUAGAGGAUAUCGACGCUGUGCGGUUCGAGAAGGCUACACGAAUU”, the “apparent Kd” value under setting [1] was found to be 12.7 nM and the “apparent Kd” value under setting [2] was 94.3 nM.

Turning to “AAAAAGCGAGGAUAUACAUGAGGAUCACCCAUGUGAAAAAAAAAAAAAAAAAAAAAAAGUAGAAGGCGCAAAAA”, the “apparent Kd” value was 85.8 nM under setting [1] and 65.3 nM under setting [2].

As for “ACGCCCUAGUAGAAGGGACAUCGGCUGGUAAGCAUCAUCUCCUUCUCACAUGAGGAUCACCCAUGUCAGGAUAUACUAGGAUGC”, the “apparent Kd” value came out at 12.2 nM under setting [1] and 35.1 nM under setting [2].

For the sequence “CCACGUCCCAUUAACAUGAGGAUCACCCAUGUCAAAAGACAUGAGGAUAUGCUACCUAAUUGGUAGCAGAAGGCAUGGACGUGG”, the “apparent Kd” value is, setting by setting: under setting [3], 953 nM; under setting [4], 87.8 nM.

For the sequence “GCGCGCGCAGGAUAUACAAUUGUGUGUGGAAACGCGCGCGUACAUGAGGAUCACCCAUGUAGAAGGGUGUGUGU”, the “apparent Kd” value by setting is: under setting [1], 445 nM; under setting [2], 198 nM.

For the sequence “GAGCGAAAGCUCAAUGUCGAUAGCAGAAGGACAUGAAUAACAUGAAUAACAUGAGGAUCACCCAUGUAGGAUAUGCUAUCGACU”, the “apparent Kd” value was determined as 11.1 nM under setting [1] and 108 nM under setting [2].

With “ACUUCACAUGAGGAUCACCCAUGUCAGGCCGGACUAGGAUAUUAUCAACCAGAGUAACCAUAAGAAGGAGUAGGAA”, the “apparent Kd” value under setting [3] was 64.4 nM and the “apparent Kd” value under setting [4] stood at 78.4 nM.

Consider “CGCAAGUCAGGAUAUUCGACUGGUAAAUCAGUGGAUCAGUAGGAGAAGGGACAUGAGGAUCACCCAUGUUUGUA”, for which the “apparent Kd” value under setting [1] is 27.8 nM and the “apparent Kd” value under setting [2] worked out at 30 nM.

Regarding “GUGCCUUGGUAGAAGGCCCAAUGCAAAGCAUAGGGAGGAUAUACAUAUAAUAAAUAAACAUGAGGAUCACCCAUGUGGCACAAA”, the “apparent Kd” value by setting is: under setting [3], 10.8 nM; under setting [4], 10.4 nM.

Turning to “UGGCCGAAGUUAGGAUAUUGGUUAGGGACGGACUAAGAAGGAGCACAUACAUGAGGAUCACCCAUGUUAGAAGAAGAUCCUCCA”, the “apparent Kd” value is, setting by setting: under setting [1], 29.3 nM; under setting [2], 26.7 nM.

Regarding “AAGCGGGCAGGAUAUGCGUACUCACGGGAAAACUGAAUGGUACAUGAGGAUCACCCAUGUAGAAGGGCUUUGAA”, the “apparent Kd” value reads like this: under setting [1], 48.4 nM; under setting [2], 36.3 nM.

For “AGAUAGUUAUAACGCCAUCCCUACAUGAGGAUCACCCAUGUGCAGGAUAUAGGCUUGAAGCAGACCUAGAAGGGCACAGGCUGA”, the “apparent Kd” value is, setting by setting: under setting [1], 8.34 nM; under setting [2], 22.2 nM.

As to “GGAUCACGAGGAUAUCGAUUUUAGUACAUGAGGAUCACCCAUGUUGUCCAGGUCUCGAUUCGAGAAGGCGUGAUUC”, the “apparent Kd” value reads like this: under setting [1], 36.6 nM; under setting [2], 59.2 nM.

As to “GCACUGACAGGAUAUACAUGAGGAUCACCCAUGUGACCCUUAGAGUACUCGCGUACUCGUAGAAGGGUCUGUGC”, the “apparent Kd” value was determined as 36 nM under setting [1] and 105 nM under setting [2].

On to “CCUCGACAUGAGGAUCACCCAUGUCAGGAUAUUGUGUAUCGGGUUUUUUACCGAAAGGCGAGAAGGGAUGUGUG”, for which the “apparent Kd” value by setting is: under setting [1], 16.9 nM; under setting [2], 23.1 nM.

For the sequence “CGAUGAGGAGUGAGGAUAUCGUGUUCGAAAGAACGUGAGAAGGCACAUGAGGAUCACCCAUGUGAAACUUGUCG”, the “apparent Kd” value by setting is: under setting [1], 17.1 nM; under setting [2], 23.9 nM.

For the sequence “ACGCUUUGGGAGAAGGUACGUUAAAUUUUUUCCACAUGAGGAUCACCCAUGUAAGGAUAUCCCAUCGUUAAAUAGUCUUCAGCA”, the “apparent Kd” value under setting [1] was 9.45 nM and the “apparent Kd” value under setting [2] was 9.02 nM.

For “GAAGAUGGUGAGGAUAUCAUUAACCACAUCGGAUGAGAAGGUACCACAUGAGGAUCACCCAUGUACAUAUUACU”, the “apparent Kd” value is, setting by setting: under setting [1], 22.4 nM; under setting [2], 22.9 nM.

On to “GGGUCAACAUGAGGAUCACCCAUGUAGGAUAUCGCUAUUGUAAUCAUGAAACAUGAUUACAAUAGCGAGAAGGACAUAUGCAAA”, for which the “apparent Kd” value came out at 11.3 nM under setting [1] and 23.4 nM under setting [2].

Consider “UUUUUUGUUGUGAGGAUAUCGUAUUCUUUUUGUUACGAGAAGGCACAUGAGGAUCACCCAUGUUUCUUGAUGUU”, for which the “apparent Kd” value by setting is: under setting [1], 15.8 nM; under setting [2], 27.3 nM.

Consider “AGUGUCAUCGAGAAGGCCUCAACAUGAGGAUCACCCAUGUUGCAAAAUGGGAGGAUAUCGAAAAAACAGCUACGUUUCGUAGCA”, for which the “apparent Kd” value under setting [3] came out at 22.6 nM and the “apparent Kd” value under setting [4] turned out to be 5.17 nM.

Consider “UUAUACAUUCGAGGAUAUCGGUGAGAAAUCUUUCGAGAAGGCGAUUCAUGAUGUAUUAUCCUGGACAUGAGGAUCACCCAUGUA”, for which the “apparent Kd” value under setting [3] turned out to be 148 nM and the “apparent Kd” value under setting [4] is 92.5 nM.

For the sequence “UAUAUGUCAGGAUAUUAGUUGAGUUAGAAUUUAUCCUCUGCUGAGAAGGGACAUGAGGAUCACCCAUGUUCCUC”, the “apparent Kd” value by setting is: under setting [1], 15.1 nM; under setting [2], 31.5 nM.

For “AUCAGCUCAUCAGGAUAUACAUCACUGCUUCGGCAGUGUAUUAAGAUCACAUGAGGAUCACCCAUGUAGAAGGGAUGAGCUGAU”, the “apparent Kd” value stood at 32.7 nM under setting [1] and 347 nM under setting [2].

Take “GGAUAGGACAGAGGAUAUACGUGCUAGAGAUACUAGCAAAAUUUCCUCACAUGAGGAUCACCCAUGUAGAAGGCUAUCCUAUCG”: the “apparent Kd” value was 6.34 nM under setting [1] and 31.9 nM under setting [2].

For “AAUAGUAUUGUAGGAUAUGUUAUUUUCUAACAUGAGGAUCACCCAUGUAAUAUAGGGUUGUUUCUACAGAAGGACAAUUUAUUA”, the “apparent Kd” value is, setting by setting: under setting [3], 509 nM; under setting [4], 387 nM.

As to “CCGGAAAAGGAGGAUAUAGGAGUCGAUAGACACCUAGAAGGUCUGACAUGAGGAUCACCCAUGUGUCCUACCGG”, the “apparent Kd” value is, setting by setting: under setting [1], 21.2 nM; under setting [2], 30.2 nM.

For “AAAAAGCGAGGAUAUACAUAGCUAAGACAAAUAAGCAAAAAACAUGAGGAUCACCCAUGUAGAAGGCGCAAAAA”, the “apparent Kd” value is, setting by setting: under setting [1], 19.2 nM; under setting [2], 15.4 nM.

Turning to “GUAGCAACAUGAGGAUCACCCAUGUAGGAUAUCGCUAUUGUAAUCAUGAAACAUGAUUACAAUAGCGAGAAGGACAUAUGCUAU”, the “apparent Kd” value runs as follows: under setting [1], 7 nM; under setting [2], 10.3 nM.

As for “AAACAUGUCCGAGGAUAUCUGAGAUCAUUUUCAAGAGAAGGCGGACAUGAGGAUCACCCAUGUCUCUCCUCAUCGACUCCAAAU”, the “apparent Kd” value under setting [1] turned out to be 6.32 nM and the “apparent Kd” value under setting [2] was found to be 21.1 nM.

Take “GUUAUACAUGAGGAUCACCCAUGUCAAUGUAGUCGAGGAUAUGGGCAGCUAUGAGGCGUACUAGAAGGCGAUGAGU”: the “apparent Kd” value stood at 156 nM under setting [3] and 44.5 nM under setting [4].

For the sequence “CGCUGAGGCGAGAAGGCACAAGAGUGGUGGCGGACAUGAGGAUCACCCAUGUGAGGAUAUCGCACUUGGCGGUGCCUAAAACUA”, the “apparent Kd” value reads like this: under setting [1], 344 nM; under setting [2], 39 nM.

On to “GUCGGAUGUAUAGGAUAUCGACUGGAAUACAGUCGAGAAGGAUACAUGAGGAUCACCCAUGUAAUAAUAAUAAUAAUAACCGAC”, for which the “apparent Kd” value runs as follows: under setting [1], 12.5 nM; under setting [2], 24 nM.

Regarding “UUUUAUUAGUAAGGAUAUACUAGCGAUGAGCUUGUAGAAGGUACAGUCUUAUGUAUAACAUGUUAACAUGAGGAUCACCCAUGU”, the “apparent Kd” value is, setting by setting: under setting [3], 38.6 nM; under setting [4], 22.4 nM.

In the case of “GUGACGAUGUAAGGAUAUGCUGAGGAUAACUCAGCAGAAGGUACAUGAGGAUCACCCAUGUAACGUCACAAUAAUAAUAAUAAU”, the “apparent Kd” value under setting [1] was found to be 12.3 nM and the “apparent Kd” value under setting [2] was found to be 22.9 nM.

“AUUAUAUAGCAAGGAUAUAGAAUAUUAUUUUAACAUGAGGAUCACCCAUGUAACCUUAUGUGUAGCUAGAAGGUGCAUUUAUUA”: the “apparent Kd” value was 73.2 nM under setting [1] and 109 nM under setting [2].

Regarding “UUUAUUUCGGCAGGAUAUACAUGUAUAUAUAUUUCUUUAUAUCUUAUUACAUGAGGAUCACCCAUGUAGAAGGGCCUUCUUCUC”, the “apparent Kd” value is, setting by setting: under setting [1], 55.1 nM; under setting [2], 49.2 nM.

As for “UUACUGUAAUAGAAGGGUAUUUGGGUUUUACAUGAGGAUCACCCAUGUUUUAUAGGAUAUGUUUAUAGUUUUUAAUCAAGUUUA”, the “apparent Kd” value by setting is: under setting [1], 91.1 nM; under setting [2], 68.7 nM.

Take “UCUAUGAAGAUUCGUCAAUACAGUUAGGAUAUGAGAGACAUGAGGAUCACCCAUGUGCAUGUUGAUUAGAAGGAACAAUUAUCU”: the “apparent Kd” value reads like this: under setting [1], 20.9 nM; under setting [2], 19.3 nM.

Regarding “AAUUAGGUCACAGGAUAUACUACAUCCAAUGCAGUAGAAGGGUGACACAUUCUGUGCAGACAUGAGGAUCACCCAUGUAACCAC”, the “apparent Kd” value under setting [3] came out at 11.6 nM and the “apparent Kd” value under setting [4] came to 6.39 nM.

With “GGUACCAUCACAGGAUAUGCUUUCCUUUGGGAAGCAGAAGGGUGUAACAUGAGGAUCACCCAUGUGGUGCCAGGGCGUGAGCCU”, the “apparent Kd” value amounted to 216 nM under setting [3] and 16 nM under setting [4].

“CCACGUCACAUCUACAUGAGGAUCACCCAUGUCGAAAGACAUGAGGAUAUGCAUCCUAAUUGGAUGCAGAAGGCAUGGACGUGG”: the “apparent Kd” value under setting [3] is 1080 nM and the “apparent Kd” value under setting [4] is 71.2 nM.

Consider “GCGUUGUACGAGAAGGCCAAUACAUGAGGAUCACCCAUGUUAAGUUGUUUUGGAGGAUAUCGAUCACUUACAAUAAUGCAACGC”, for which the “apparent Kd” value under setting [1] turned out to be 7.23 nM and the “apparent Kd” value under setting [2] was 6.31 nM.

Regarding “GAAAACUGAGGAUAUACUUUGGGAAAAGAAAAGAUGAUGUUACAUGAGGAUCACCCAUGUAGAAGGCAGAAAAA”, the “apparent Kd” value came out at 25.9 nM under setting [1] and 36 nM under setting [2].

Consider “GGCGAACAGGCUAACAUGAGGAUCACCCAUGUGGACUCAUGGUAGGAUAUGCUGUACUUUGUACAGCAGAAGGGCCGGUGAGCC”, for which the “apparent Kd” value runs as follows: under setting [3], 54.4 nM; under setting [4], 315 nM.

On to “CACGUCCACACAGGAUAUGCUGGACUUUGUCCAGCAGAAGGGUGACAACAUGAGGAUCACCCAUGUAGGACGUGUAUAUUUAAU”, for which the “apparent Kd” value reads like this: under setting [3], 1040 nM; under setting [4], 196 nM.
